Series [1] deals with MMP-2/MMP-14 (Homo sapiens) (UniProt P50281+P08253). The series can be described thus: Selectivity ratio of Ki for human recombinant MMP-14 catalytic domain to Ki for human recombinant MMP-2.
For the next series, the species on record is Homo sapiens. In words: Selectivity ratio of Ki for human recombinant MMP-8 catalytic domain to Ki for human recombinant MMP-2.
Series [2] deals with MMP-2/MMP-9 (Homo sapiens) (UniProt P08253+P14780). The series can be described thus: Selectivity ratio of Ki for human recombinant MMP-9 catalytic domain to Ki for human recombinant MMP-2.
For series [3], the target named is T1, Matrilysin (Homo sapiens) (UniProt P09237).
T1 sequence (whole entry): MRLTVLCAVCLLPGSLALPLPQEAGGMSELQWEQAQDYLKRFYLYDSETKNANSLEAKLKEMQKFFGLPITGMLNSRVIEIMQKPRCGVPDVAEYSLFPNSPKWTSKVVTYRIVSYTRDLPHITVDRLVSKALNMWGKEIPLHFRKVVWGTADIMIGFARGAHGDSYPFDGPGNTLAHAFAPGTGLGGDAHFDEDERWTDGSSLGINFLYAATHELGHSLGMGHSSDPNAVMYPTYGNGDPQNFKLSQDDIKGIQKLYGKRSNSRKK
The series can be described thus: Inhibition of human recombinant MMP-7 at 50 uM by fluorescence spectrophotometric analysis relative to control.

Series [4] concerns the target Stromelysin-1 (Homo sapiens) (UniProt P08254). The series can be described thus: Inhibition of human recombinant MMP-3 catalytic domain at 50 uM by fluorescence spectrophotometric analysis relative to control.
Series [5] addresses T2, Interstitial collagenase (Homo sapiens) (UniProt P03956).
T2 sequence (whole entry): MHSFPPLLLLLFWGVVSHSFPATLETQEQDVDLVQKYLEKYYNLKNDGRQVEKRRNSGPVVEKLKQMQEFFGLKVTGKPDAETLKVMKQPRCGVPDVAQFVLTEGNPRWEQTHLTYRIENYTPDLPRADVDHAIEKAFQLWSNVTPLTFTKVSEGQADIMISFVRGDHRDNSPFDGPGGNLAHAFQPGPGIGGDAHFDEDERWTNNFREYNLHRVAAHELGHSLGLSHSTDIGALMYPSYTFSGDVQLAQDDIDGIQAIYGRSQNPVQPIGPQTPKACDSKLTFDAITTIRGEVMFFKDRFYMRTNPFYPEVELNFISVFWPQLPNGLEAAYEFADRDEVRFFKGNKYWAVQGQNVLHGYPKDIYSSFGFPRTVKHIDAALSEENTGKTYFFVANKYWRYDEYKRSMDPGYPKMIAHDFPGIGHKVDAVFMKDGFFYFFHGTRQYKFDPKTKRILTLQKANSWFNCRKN
In words: Inhibition of human recombinant MMP-1 catalytic domain at 50 uM by fluorescence spectrophotometric analysis relative to control.

Series [6] has as its target T3, Matrix metalloproteinase-14 (Homo sapiens, UniProt P50281). In words: Inhibition of human recombinant MMP-14 catalytic domain using MOCAcPLGLA2pr(Dnp)AR-NH2 as substrate by fluorescence spectrophotometric analysis.
In series [7] the target is T4, Matrix metalloproteinase-9 (Homo sapiens, UniProt P14780). In words: Inhibition of human recombinant MMP-9 catalytic domain using MOCAcPLGLA2pr(Dnp)AR-NH2 as substrate by fluorescence spectrophotometric analysis.
T4 sequence (P14780 whole entry, the tested form may be a part): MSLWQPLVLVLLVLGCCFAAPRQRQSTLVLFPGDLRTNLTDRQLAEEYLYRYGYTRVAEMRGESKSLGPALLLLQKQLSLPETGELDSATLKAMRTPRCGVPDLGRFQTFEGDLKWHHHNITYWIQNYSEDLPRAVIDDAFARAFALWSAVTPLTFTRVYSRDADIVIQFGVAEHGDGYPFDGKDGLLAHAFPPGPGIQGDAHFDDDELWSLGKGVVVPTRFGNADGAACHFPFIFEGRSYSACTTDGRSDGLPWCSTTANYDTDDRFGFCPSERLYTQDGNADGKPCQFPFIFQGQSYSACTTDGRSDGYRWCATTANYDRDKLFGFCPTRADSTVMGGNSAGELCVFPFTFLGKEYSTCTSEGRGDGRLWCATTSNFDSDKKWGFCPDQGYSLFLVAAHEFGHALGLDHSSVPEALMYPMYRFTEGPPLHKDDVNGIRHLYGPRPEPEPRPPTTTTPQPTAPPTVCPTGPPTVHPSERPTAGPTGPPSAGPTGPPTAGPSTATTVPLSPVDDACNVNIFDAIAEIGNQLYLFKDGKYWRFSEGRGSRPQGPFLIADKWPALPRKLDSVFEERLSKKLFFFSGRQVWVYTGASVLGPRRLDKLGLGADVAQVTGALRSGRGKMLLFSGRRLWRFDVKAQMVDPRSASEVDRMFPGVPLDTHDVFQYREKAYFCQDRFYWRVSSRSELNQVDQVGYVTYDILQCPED
The target in series [8] is 72 kDa type IV collagenase (Homo sapiens, UniProt P08253). In words: Inhibition of human recombinant MMP-2 using MOCAcPLGLA2pr(Dnp)AR-NH2 as substrate by fluorescence spectrophotometric analysis.
Chain of 72 kDa type IV collagenase (P08253 whole entry, the tested form may be a part): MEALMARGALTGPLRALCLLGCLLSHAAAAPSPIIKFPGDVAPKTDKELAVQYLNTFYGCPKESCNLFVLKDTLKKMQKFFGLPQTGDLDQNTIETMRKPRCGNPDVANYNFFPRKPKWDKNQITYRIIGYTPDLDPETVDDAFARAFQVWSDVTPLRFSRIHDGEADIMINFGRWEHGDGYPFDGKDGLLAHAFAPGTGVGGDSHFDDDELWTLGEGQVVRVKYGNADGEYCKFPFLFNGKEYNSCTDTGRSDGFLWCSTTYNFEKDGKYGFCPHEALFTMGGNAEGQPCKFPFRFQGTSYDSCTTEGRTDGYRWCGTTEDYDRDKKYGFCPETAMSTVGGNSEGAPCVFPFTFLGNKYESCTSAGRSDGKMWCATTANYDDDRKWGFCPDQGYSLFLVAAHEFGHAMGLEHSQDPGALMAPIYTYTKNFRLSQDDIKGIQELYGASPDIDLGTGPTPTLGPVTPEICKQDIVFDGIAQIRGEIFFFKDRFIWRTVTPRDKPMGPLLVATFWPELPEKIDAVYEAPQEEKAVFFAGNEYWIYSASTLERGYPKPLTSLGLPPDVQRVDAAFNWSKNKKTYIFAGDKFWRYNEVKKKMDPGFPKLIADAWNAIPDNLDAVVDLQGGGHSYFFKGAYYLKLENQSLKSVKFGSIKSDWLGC
The target in series [9] is T3, Matrix metalloproteinase-14. The series can be described thus: Inhibition of human recombinant MMP-14 catalytic domain using MOCAcPLGLA2pr(Dnp)AR-NH2 as substrate at 50 uM by fluorescence spectrophotometric analysis relative to control.
Series [10] has as its target T4, Matrix metalloproteinase-9. In words: Inhibition of human recombinant MMP-9 catalytic domain using MOCAcPLGLA2pr(Dnp)AR-NH2 as substrate at 50 uM by fluorescence spectrophotometric analysis relative to control.
For another series, the system named is Liver. In words: Half life in rat liver S9 fraction at 10 uM by reversed-phase UPLC/ESI-MRM analysis. As to conditions: s9, 10 µM. The series is classed as ADME, subcellular. The method in brief: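 Male rat liver S9 (1.0 mg) with 0.5 mM NADPH and 10 µM compound (both final) in 50 mM potassium phosphate, pH 7.4, at 37 °C, sampled over time. Aliquots were stopped with acetonitrile containing internal standard, and the supernatant was run by UPLC/ESI-MRM. Half-lives used first-order kinetics on peak-area ratios to internal standard.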

Active and inactive are the calls of the source. No cut-off for these calls is given here.

For orientation: inhibition means the relative decrease from the control value, in per cent. As usually defined, the Ki is the equilibrium dissociation constant of an inhibitor or competing ligand from its target. For the molecule `CNC(=O)Oc1ccc(Oc2ccc(S(=O)(=O)CC3CS3)cc2)cc1` (stereo not given), the Ratio Ki (in series [1]; in the series filed under Homo sapiens; in series [2]) was 20 each time. Also, the inhibition was 6% in series [3], 30% in series [4] and 8% in series [5]. Also, the Ki in [6] stood at 12 µM; in series [7], 10 µM; in series [8], 0.39 µM.

Regarding `CC(C)NC(=O)Nc1ccc(Oc2ccc(S(=O)(=O)CC3CS3)cc2)cc1` (stereo not given), the Ratio Ki (in series [1]; in the series listed under Homo sapiens; in series [2]) was 20 each time. In addition, the inhibition in [3] amounted to 6%; in [4], 4%; in series [9], 37%; in [10] it was 26%. The inhibition result in [5] was “inactive”. For the same molecule, the Ki in [8] worked out at 0.42 µM.

With `CCCOC(=O)Nc1ccc(Oc2ccc(S(=O)(=O)CC3CS3)cc2)cc1` (stereo not given), the Ratio Ki in series [2] was 2. For the same molecule, the inhibition entry in series [3] and in [5] was “inactive” in each case. Further, the inhibition in series [4] was 27%. For the same molecule, the Ki in [6] is 2.1 µM; in series [7] it was 1.1 µM; in series [8] it was 0.49 µM.

For the molecule `CC(C)OC(=O)Oc1ccc(Oc2ccc(S(=O)(=O)CC3CS3)cc2)cc1` (stereo not given), the Ratio Ki in series [2] was determined as 2. Also, the inhibition in [3] was determined as 13%; in [4] it was 9%. Also, the inhibition result in [5] is “inactive”. Also, the inhibitory constant (Ki) in series [6] was 3 µM; in series [7] it was 1.3 µM; in series [8], 0.48 µM.

Take `CC(C)OC(=O)Nc1ccc(Oc2ccc(S(=O)(=O)CC3CS3)cc2)cc1` (stereo not given): in series [2], the Ratio Ki stood at 2. Besides, the inhibition entry in series [3], in series [4] and in series [5] was “inactive” throughout. Also, the Ki in series [6] is 2.5 µM; in [7], 2.7 µM; in series [8], 0.68 µM.

For the molecule `CNC(=O)Nc1ccc(Oc2ccc(S(=O)(=O)CC3CS3)cc2)cc1` (stereo not given), the Ratio Ki (in series [1]; in the series listed under Homo sapiens; in series [2]) was 20 each time. Moreover, the inhibition in series [3] is 8%; in series [4], 21%. The inhibition result in [5] is “inactive”. For the same molecule, the inhibitory constant (Ki) in series [6] was 19 µM; in series [7], 9.9 µM; in [8], 0.24 µM.

As for `CCCOC(=O)Oc1ccc(Oc2ccc(S(=O)(=O)CC3CS3)cc2)cc1` (stereo not given), the Ratio Ki in [2] amounted to 2. The inhibition in [3] amounted to 10%; in series [4], 29%. Besides, in series [5], the inhibition result was “inactive”. For the same molecule, the Ki in series [6] amounted to 2.8 µM; in [7], 1 µM; in [8], 0.31 µM.

On to `CCCNC(=O)Oc1ccc(Oc2ccc(S(=O)(=O)CC3CS3)cc2)cc1` (stereo not given), for which the Ratio Ki (in series [1]; in the series filed under Homo sapiens; in series [2]) was 20 each time. In addition, the inhibition in series [3] came out at 2%; in series [4] it was 38%. The inhibition result in series [5] is “inactive”. Further, the Ki was 27 µM in [6], 52 µM in [7] and 0.76 µM in series [8].

In the case of `CCCNC(=O)Nc1ccc(Oc2ccc(S(=O)(=O)CC3CS3)cc2)cc1` (stereo not given), the Ratio Ki (in series [1]; in the series listed under Homo sapiens; in [2]) was 20 each time. Further, the inhibition result in series [3] and in [5] was “inactive” throughout. The inhibition in series [4] worked out at 18%; in series [9], 8%; in series [10], 7%. Further, the Ki in [8] was found to be 0.56 µM.

Consider `CCOC(=O)Nc1ccc(Oc2ccc(S(=O)(=O)CC3CS3)cc2)cc1` (stereo not given), for which the t1/2 in the series with Liver is given as 24.8 min. Also, the inhibition result in [3] and in series [5] was “inactive” in each case. For the same molecule, in series [4], the inhibition was determined as 37%. Moreover, the inhibitory constant (Ki) was 1.9 µM in [6] and 0.29 µM in series [8].

In the series on Liver, `O=S(=O)(CC1CS1)c1ccc(Oc2ccc(O)cc2)cc1` (stereo not given) yielded a t1/2 of 23.5 min.

The record behind these values is ChEMBL document CHEMBL2440018 (J Med Chem, 2013).
